Measured values from ChEMBL document CHEMBL1134361, “C-Isoprenylation of flavonoids enhances binding affinity toward P-glycoprotein and modulation of cancer cell chemoresistance” (J Med Chem, 2001).

Experiments:
[1] = Hydrophobicity index was determined in C18 reverse phase silica gel 20 * 20 cm plates in methanol:water (8:2).; assay type: ADME
[2] = Effect of Chrysin Alkylation on the Binding to PgP Cytosolic Domain.; assay type: ADME
In short: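 Recombinant Pgp C-terminal cytosolic domain NBD2 (0.5 µM) in 20 mM potassium phosphate pH 6.8 with 0.5 M NaCl, 20% glycerol and 0.01% heptylcarbamoyl glucoside, 25 °C. Ligand titrated in aliquots up to 20 µM. Tryptophan fluorescence (ex 295 nm, em 310–360 nm) integrated; inner-filter corrected with N-acetyltryptophanamide. Curve fit gave KD and percent maximal quenching.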

[3] = Partition coefficient (logP); assay type: physicochemical; conditions: octanol/water
In short: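 Log P estimated by extrapolation from a log P vs R_M calibration curve built with quercetine and platanetine data.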

K562 = test: Relative daunomycin accumulation was determined in PgP-positive leukemic K562/R7 cells with daunomycin at a concentration of 10 uM; assay type: functional, Homo sapiens
In short: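 K562/R7 human leukemic cells with high Pgp (1 million/mL RPMI 1640) incubated 1 h at 37 °C with 10 µM daunomycin (final), with or without 10 µM modulator. Cells washed three times in ice-cold PBS, kept on ice, intracellular drug fluorescence read by flow cytometry. Fluorescence shift expressed relative to that of 2 µM cyclosporin A reference. Duplicates, at least three experiments.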

[4] = Direct binding to PgP recombinant cytosolic domain was measured by percent maximal quenching of the intrinsic fluorescence.; assay type: ADME; conditions: cytosol
In short: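 Recombinant C-terminal cytosolic NBD2 of Pgp at 0.5 µM in 20 mM potassium phosphate pH 6.8 with 0.5 M NaCl, 20% glycerol and 0.01% heptylcarbamoyl glucopyranoside detergent, 25 °C. Excitation at 295 nm, emission scanned 310–360 nm and integrated, buffer-corrected. Ligand added stepwise up to 20 µM. Inner-filter correction used N-acetyltryptophanamide. Curve fitting gave K_D and percent maximal quenching.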

SMILES	Hydrophobicity index [1]	Kd [2]	logP [3]	Delta Fmax [4]	Relative daunomycin accumulation (K562)
CC(C)=CCc1c(O)cc(O)c2c(=O)cc(-c3ccccc3)oc12	0.853	280 nM	6.2	81%	1.52
CC(C)=CCc1c(O)c(CC=C(C)C)c2oc(-c3ccccc3)cc(=O)c2c1O	1.296	15 nM	6.56	21.5%	0.84
O=c1cc(-c2ccccc2)oc2c(Cc3ccccc3)c(O)c(Cc3ccccc3)c(O)c12	1.06	36 nM	6.41	40.9%	0.39
O=c1cc(-c2ccccc2)oc2cc(O)cc(O)c12 [CHRYSIN]	0.358	13100 nM	5.7	94.6%	0.2
CC(C)Oc1c(C(C)C)c(O)c2c(=O)cc(-c3ccccc3)oc2c1C(C)C	1.479	33 nM	6.84	38.4%	0.29
Cc1c(O)cc2oc(-c3ccccc3)cc(=O)c2c1O	0.512	3100 nM	5.85	46.6%	0.2
COc1cc2oc(-c3ccccc3)cc(=O)c2c(O)c1C	0.842	1300 nM	6.18	57.3%	0.3
CC(C)Oc1cc2oc(-c3ccccc3)cc(=O)c2c(O)c1C(C)C	1.248	280 nM	6.6	44.5%	0.29
CC(C)Oc1cc(O)c2c(=O)cc(-c3ccccc3)oc2c1	0.898	1320 nM	6.24	53.2%	0.3
O=c1cc(-c2ccccc2)oc2c(Cc3ccccc3)c(O)cc(O)c12	0.754	990 nM	6.1	99.1%	0.25
CC(C)=CCc1c(O)cc2oc(-c3ccccc3)cc(=O)c2c1O	0.812	300 nM	6.15	83.4%	0.83

Further lines, with some results ahead:

Hydrophobicity index [1]	Kd [2]	logP [3]	Delta Fmax [4]	SMILES	Relative daunomycin accumulation (K562)
1.288	45 nM	6.64	48.2%	CC(C)=CCC/C(C)=C\Cc1c(O)cc2oc(-c3ccccc3)cc(=O)c2c1O	0.81
1.35	25 nM	6.71	67%	CC(C)=CCC/C(C)=C\Cc1c(O)cc(O)c2c(=O)cc(-c3ccccc3)oc12	0.9
0.754	340 nM	6.1	72.4%	O=c1cc(-c2ccccc2)oc2cc(O)c(Cc3ccccc3)c(O)c12	0.09
0.719	6300 nM	6.06	68.1%	COc1cc(O)c2c(=O)cc(-c3ccccc3)oc2c1 [TECHTOCHRYSIN]	0.23
1.076	68 nM	6.42	29.3%	O=c1cc(-c2ccccc2)oc2cc(OCc3ccccc3)cc(O)c12	0.27
0.608	210 nM	5.95	39%	CC(C)c1c(O)cc2oc(-c3ccccc3)cc(=O)c2c1O	0.24
